Assay [1] has as its system IKKβ. The note with it: ref 22 (Kasinski et al.); cited from earlier work.
The target of assay [2] is cytoplasmic tyrosine kinase Src (Homo sapiens, UniProt P12931). Nature of the assay: Preliminary kinase screen, Src. Type of assay: biochemical. The note with it: small panel of kinases.
The target in assay [3] is receptor tyrosine kinase IGFR (Homo sapiens, UniProt P08069). Put plainly: Preliminary kinase screen, IGFR. It counts as biochemical. The conditions noted are these: small panel of kinases.
Assay [4] deals with KDR (VEGFR2) (Homo sapiens, UniProt P35968). Nature of the assay: Z'-LYTE in vitro kinase assay, KDR. The note with it: read-out: inhibition of KDR. It counts as biochemical.
For assay [5], the target named is T1, IKBKB (IKKβ) (Homo sapiens, UniProt O14920).
T1 sequence (O14920 1-756): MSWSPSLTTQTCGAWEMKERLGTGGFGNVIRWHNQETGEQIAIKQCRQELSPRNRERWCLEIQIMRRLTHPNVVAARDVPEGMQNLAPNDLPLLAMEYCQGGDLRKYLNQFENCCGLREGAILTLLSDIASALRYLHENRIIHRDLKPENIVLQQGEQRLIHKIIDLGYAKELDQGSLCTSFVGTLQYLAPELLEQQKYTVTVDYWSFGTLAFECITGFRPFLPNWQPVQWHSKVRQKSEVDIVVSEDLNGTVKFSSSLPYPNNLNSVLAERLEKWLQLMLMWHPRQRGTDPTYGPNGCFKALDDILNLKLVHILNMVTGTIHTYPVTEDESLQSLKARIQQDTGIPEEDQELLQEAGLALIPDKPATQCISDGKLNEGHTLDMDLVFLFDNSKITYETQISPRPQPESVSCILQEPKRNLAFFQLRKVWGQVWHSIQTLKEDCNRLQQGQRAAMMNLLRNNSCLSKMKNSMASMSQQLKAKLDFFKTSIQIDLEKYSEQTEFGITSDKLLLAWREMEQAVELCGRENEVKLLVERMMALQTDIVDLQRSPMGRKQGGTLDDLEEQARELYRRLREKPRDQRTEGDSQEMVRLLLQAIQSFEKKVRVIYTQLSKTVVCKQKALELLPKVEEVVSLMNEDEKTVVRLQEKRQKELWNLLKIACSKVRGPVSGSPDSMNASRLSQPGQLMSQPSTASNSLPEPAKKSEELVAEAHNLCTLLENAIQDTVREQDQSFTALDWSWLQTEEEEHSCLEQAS
Nature of the assay: Z'-LYTE in vitro kinase assay, IKKβ. It counts as biochemical. The conditions noted are these: preliminary screen, small panel of kinases.

For assay [6], the target named is T2, NEK1 (Homo sapiens, UniProt Q96PY6).
T2 sequence (Q96PY6 1-1258): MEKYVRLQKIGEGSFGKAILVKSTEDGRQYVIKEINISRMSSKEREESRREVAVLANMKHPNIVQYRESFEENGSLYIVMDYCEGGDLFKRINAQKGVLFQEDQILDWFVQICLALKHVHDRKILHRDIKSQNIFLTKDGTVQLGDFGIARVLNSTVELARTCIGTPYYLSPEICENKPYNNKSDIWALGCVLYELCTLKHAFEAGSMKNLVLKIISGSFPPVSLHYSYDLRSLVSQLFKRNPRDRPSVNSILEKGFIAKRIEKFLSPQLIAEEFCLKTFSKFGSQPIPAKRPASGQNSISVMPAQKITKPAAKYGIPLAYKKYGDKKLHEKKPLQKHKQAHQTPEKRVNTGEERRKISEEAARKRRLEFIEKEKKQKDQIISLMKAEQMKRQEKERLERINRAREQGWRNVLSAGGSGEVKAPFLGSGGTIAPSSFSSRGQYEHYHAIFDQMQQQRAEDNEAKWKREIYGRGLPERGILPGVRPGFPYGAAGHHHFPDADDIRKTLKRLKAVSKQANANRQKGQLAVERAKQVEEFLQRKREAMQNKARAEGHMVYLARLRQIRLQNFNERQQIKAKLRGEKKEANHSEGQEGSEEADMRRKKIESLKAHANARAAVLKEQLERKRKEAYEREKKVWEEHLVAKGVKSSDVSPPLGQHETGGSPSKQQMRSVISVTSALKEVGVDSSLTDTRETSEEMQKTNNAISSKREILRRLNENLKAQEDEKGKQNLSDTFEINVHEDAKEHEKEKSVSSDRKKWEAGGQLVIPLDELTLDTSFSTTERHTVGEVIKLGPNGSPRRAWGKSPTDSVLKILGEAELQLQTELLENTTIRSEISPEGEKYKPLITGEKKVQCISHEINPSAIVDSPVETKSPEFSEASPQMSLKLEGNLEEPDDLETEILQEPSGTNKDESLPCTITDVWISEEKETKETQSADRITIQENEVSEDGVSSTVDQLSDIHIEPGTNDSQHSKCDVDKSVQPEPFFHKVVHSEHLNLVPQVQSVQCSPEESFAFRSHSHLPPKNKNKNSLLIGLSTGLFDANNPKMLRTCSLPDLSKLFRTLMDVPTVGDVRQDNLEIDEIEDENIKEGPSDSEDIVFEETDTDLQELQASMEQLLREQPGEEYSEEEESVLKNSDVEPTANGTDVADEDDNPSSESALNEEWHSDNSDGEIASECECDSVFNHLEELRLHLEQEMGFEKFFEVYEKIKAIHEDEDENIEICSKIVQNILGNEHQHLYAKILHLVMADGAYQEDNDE
Put plainly: Z'-LYTE in vitro kinase assay, NEK1. It counts as biochemical. The conditions noted are these: read-out: inhibition of NEK1.

Assay [7] has as its target AKT1 (PKB alpha) (Homo sapiens, UniProt P31749). Nature of the assay: Z'-LYTE in vitro kinase assay, AKT1. It counts as biochemical. The conditions noted are these: preliminary screen, small panel of kinases.
In assay [8] the target is PRKCβ1 (Homo sapiens, UniProt P05771). Put plainly: Kinase profile screen at 5 μM, PRKCβ1. It counts as biochemical. The note with it: read-out: inhibition of PRKCβ1. The method in brief:
(§1)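 Most kinases used the Z'Lyte read-out: a FRET-labelled peptide, protease development, and coumarin/fluorescein emission ratio. Some used Adapta (ADP TR-FRET) or a kinase cascade. Protease- and fluorescence-interference control wells were included. Values above 100% or below 0% were taken as maximal or no inhibition.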

Assay [9] concerns the target EGFR (Homo sapiens, UniProt P00533). Put plainly: Kinase profile screen at 5 μM, EGFR. Type of assay: biochemical. The note with it: read-out: inhibition of EGFR. The method in brief:
as §1

The target in assay [10] is T3, AKT2 (Homo sapiens, UniProt P31751). Put plainly: Z'-LYTE in vitro kinase assay, AKT2. Type of assay: biochemical. The note with it: preliminary screen, small panel of kinases.
The conditions of assay [11]: cited from earlier work.
The target of assay [12] is MEK1 (Homo sapiens, UniProt Q02750). Put plainly: Z'-LYTE MAP2K1. Type of assay: biochemical. The conditions noted are these: preliminary screen, small panel of kinases.
For assay [13], the target named is T4, IRAK4 (Homo sapiens, UniProt Q9NWZ3).
T4 sequence (Q9NWZ3 1-460): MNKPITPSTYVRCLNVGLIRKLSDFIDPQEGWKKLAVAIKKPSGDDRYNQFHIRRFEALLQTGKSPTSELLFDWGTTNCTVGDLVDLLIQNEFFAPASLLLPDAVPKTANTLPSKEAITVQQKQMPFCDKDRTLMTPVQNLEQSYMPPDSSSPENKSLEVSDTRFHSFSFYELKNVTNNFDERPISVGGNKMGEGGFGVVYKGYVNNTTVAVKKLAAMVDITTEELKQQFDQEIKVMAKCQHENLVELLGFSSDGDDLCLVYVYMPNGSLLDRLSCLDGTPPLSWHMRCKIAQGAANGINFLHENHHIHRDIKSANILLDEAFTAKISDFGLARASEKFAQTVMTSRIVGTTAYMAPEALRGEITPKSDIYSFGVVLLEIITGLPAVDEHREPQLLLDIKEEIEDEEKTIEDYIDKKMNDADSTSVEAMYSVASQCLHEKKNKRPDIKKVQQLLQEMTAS
Nature of the assay: Kinase profile screen at 5 μM, IRAK4. It counts as biochemical. The note with it: read-out: inhibition of IRAK4. The method, boiled down:
as §1

In assay [14] the target is T5, CHEK1 (Homo sapiens, UniProt O14757).
T5 sequence (O14757 1-476): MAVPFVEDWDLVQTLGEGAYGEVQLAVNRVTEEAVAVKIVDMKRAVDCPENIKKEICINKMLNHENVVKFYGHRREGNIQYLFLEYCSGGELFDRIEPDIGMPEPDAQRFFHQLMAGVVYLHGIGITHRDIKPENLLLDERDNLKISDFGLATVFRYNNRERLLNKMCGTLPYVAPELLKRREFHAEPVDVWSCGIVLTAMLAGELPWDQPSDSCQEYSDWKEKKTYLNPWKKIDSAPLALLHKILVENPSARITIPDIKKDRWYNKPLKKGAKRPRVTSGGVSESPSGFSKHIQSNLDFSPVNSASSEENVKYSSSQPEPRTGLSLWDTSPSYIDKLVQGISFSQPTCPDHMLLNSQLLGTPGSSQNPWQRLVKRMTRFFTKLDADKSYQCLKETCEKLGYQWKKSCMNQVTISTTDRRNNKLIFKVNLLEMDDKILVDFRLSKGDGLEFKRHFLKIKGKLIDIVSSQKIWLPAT
Put plainly: Kinase profile screen at 5 μM, CHEK1. Type of assay: biochemical. The note with it: read-out: inhibition of CHEK1. The method in brief: as §1

The target of assay [15] is CDK2 (Homo sapiens, UniProt P24941). Nature of the assay: Kinase profile screen at 5 μM, CDK2. It counts as biochemical. The note with it: read-out: inhibition of CDK2. The method in brief:
as §1

The target of assay [16] is PIM1 (Homo sapiens, UniProt P11309). Nature of the assay: Kinase profile screen at 5 μM, PIM1. Type of assay: biochemical. The conditions noted are these: read-out: inhibition of PIM1. The method, boiled down:
as §1

Assay [17] deals with T6, ACVR1B (Homo sapiens, UniProt P36896).
T6 sequence (P36896 24-505): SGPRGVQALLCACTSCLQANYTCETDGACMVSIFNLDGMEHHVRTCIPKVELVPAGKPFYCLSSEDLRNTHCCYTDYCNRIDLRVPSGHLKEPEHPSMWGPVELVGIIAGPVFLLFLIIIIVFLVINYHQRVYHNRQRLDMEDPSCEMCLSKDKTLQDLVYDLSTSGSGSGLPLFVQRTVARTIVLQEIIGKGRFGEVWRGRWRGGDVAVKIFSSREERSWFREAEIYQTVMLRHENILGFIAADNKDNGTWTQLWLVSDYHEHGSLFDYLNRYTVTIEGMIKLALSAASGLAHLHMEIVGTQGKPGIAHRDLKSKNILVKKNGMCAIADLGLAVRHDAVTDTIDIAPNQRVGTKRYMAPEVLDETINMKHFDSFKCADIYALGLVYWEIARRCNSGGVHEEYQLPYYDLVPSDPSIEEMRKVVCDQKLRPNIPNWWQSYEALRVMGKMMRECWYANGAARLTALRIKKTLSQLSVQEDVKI
Put plainly: Kinase profile screen at 5 μM, ACVR1B. The conditions noted are these: read-out: inhibition of ACVR1B. It counts as biochemical. The method, boiled down: as §1

Assay [18] deals with panel of 50 kinases. Nature of the assay: Kinase profile screen, 50-kinase panel. It counts as biochemical. The note with it: 5 μM, of fifty kinases tested. The method in brief: as §1
The target in assay [19] is CDK7 (Homo sapiens, UniProt P50613). Nature of the assay: Kinase profile screen at 5 μM, CDK7. It counts as biochemical. The conditions noted are these: read-out: inhibition of CDK7. The method, boiled down: as §1
Assay [20] concerns the target T3, AKT2. Put plainly: ADP Quest enzyme kinetics, Michaelis-Menten global analysis. It counts as biochemical. The conditions noted are these: varying ATP and inhibitor concentrations. The method in brief:
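Purified recombinant human AKT2 with Crosstide peptide substrate; reactions run 10-90 min using fresh samples at varying ATP and inhibitor concentrations. ADP Quest enzyme-coupled fluorescence gave total ADP, and rates came from ADP formed over time. Rates were fitted by global non-linear regression to Michaelis-Menten competitive (shared Ki and Vmax) and mixed (shared Ki, α) models, with Ki and Vmax >0.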

The target of assay [21] is RAF1 (Homo sapiens, UniProt P04049, Y340D/Y341D). Put plainly: Z'-LYTE RAF1. Type of assay: biochemical. The note with it: preliminary screen, small panel of kinases.

Molecules are shown by their SMILES.

Consider two compounds from publication PMC3927397 (Journal of medicinal chemistry, 2013).

Chain of receptor tyrosine kinase IGFR (P08069 31-1367): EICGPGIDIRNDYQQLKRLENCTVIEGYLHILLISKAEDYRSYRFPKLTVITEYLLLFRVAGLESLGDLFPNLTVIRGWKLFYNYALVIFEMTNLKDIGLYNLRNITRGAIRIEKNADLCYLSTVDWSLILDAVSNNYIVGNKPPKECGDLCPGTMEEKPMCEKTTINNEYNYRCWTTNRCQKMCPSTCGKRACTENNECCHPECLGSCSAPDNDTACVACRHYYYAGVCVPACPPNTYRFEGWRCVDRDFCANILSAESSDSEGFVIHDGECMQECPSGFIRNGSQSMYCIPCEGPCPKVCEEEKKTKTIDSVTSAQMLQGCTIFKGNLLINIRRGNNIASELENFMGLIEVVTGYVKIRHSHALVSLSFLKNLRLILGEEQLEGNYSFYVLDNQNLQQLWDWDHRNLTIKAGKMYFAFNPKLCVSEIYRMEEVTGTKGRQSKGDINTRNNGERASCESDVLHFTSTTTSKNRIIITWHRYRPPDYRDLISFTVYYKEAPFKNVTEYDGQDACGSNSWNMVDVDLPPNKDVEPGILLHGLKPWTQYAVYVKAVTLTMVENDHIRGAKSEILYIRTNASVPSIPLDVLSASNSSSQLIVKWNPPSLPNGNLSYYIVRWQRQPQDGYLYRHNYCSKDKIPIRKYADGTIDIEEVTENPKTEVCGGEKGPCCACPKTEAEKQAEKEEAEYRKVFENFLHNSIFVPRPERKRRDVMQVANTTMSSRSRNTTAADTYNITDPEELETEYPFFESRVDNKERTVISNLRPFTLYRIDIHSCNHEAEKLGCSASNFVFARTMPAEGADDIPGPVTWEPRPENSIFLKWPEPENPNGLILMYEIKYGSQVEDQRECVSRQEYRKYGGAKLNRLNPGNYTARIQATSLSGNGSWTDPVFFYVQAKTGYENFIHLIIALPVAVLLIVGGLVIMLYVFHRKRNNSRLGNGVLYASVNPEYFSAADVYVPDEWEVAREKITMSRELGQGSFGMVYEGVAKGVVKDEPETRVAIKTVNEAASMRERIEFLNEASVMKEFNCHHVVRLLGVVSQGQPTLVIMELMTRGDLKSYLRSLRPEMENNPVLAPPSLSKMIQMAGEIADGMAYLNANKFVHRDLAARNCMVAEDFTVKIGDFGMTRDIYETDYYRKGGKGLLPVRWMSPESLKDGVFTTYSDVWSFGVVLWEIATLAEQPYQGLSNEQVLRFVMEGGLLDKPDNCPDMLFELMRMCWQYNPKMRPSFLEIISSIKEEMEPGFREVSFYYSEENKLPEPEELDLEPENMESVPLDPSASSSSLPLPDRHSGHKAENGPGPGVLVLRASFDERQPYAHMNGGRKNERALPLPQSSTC
T3 sequence (P31751 whole entry): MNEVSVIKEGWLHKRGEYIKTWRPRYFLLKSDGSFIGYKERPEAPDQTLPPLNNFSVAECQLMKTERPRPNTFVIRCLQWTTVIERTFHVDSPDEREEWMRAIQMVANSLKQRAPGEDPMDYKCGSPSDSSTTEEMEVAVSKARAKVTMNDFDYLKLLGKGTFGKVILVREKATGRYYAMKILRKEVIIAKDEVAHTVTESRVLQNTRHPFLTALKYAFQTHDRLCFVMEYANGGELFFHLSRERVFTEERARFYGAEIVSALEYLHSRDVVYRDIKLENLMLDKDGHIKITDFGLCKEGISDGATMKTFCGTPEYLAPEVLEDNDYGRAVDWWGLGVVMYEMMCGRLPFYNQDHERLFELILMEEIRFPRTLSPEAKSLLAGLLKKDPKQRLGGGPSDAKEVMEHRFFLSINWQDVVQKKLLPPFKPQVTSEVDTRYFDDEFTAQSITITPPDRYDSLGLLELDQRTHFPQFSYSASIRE
Chain of cytoplasmic tyrosine kinase Src (P12931 whole entry): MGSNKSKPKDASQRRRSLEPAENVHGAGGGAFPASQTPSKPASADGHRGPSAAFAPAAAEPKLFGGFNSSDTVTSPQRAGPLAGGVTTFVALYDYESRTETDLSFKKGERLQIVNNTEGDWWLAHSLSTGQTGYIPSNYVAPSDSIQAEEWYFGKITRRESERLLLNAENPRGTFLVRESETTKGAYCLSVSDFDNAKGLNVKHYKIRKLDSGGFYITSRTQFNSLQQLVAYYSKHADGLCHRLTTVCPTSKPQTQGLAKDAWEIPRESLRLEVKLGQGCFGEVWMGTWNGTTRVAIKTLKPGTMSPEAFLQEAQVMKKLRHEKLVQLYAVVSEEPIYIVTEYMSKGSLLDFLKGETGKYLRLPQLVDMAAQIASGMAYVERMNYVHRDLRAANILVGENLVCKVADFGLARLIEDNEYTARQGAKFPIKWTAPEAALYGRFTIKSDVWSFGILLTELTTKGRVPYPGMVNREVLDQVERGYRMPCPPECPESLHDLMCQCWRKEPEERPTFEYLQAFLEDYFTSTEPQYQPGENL
Chain of CDK7 (P50613 whole entry, species assumed): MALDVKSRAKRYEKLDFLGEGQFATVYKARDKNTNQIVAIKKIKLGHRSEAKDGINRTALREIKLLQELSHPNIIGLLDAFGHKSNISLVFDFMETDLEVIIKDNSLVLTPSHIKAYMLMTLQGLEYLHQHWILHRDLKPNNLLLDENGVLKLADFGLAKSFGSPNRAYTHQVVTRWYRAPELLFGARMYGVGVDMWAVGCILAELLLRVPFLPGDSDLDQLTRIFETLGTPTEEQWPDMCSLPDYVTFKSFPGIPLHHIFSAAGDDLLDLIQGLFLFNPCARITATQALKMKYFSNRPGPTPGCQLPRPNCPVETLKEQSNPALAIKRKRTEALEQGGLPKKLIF
Chain of CDK7 (P51946 whole entry partner, species assumed): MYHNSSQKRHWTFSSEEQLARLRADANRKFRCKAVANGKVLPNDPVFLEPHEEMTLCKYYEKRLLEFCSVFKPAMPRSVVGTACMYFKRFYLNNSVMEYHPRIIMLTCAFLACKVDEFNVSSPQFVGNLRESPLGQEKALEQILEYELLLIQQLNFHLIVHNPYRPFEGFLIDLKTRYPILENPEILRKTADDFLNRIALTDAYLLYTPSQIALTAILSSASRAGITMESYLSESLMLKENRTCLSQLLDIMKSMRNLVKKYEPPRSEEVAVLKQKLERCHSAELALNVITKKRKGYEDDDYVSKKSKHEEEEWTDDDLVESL
Chain of CDK7 (P51948 whole entry partner, species assumed): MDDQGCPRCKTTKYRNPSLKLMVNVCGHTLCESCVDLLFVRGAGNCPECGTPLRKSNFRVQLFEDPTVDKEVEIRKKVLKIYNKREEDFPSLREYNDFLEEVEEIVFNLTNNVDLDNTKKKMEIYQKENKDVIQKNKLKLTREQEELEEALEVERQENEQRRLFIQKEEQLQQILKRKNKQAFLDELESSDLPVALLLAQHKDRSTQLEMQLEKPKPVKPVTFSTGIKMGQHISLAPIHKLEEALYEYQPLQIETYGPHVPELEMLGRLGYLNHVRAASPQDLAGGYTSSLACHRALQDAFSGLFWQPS
Chain of PRKCβ1 (P05771 whole entry): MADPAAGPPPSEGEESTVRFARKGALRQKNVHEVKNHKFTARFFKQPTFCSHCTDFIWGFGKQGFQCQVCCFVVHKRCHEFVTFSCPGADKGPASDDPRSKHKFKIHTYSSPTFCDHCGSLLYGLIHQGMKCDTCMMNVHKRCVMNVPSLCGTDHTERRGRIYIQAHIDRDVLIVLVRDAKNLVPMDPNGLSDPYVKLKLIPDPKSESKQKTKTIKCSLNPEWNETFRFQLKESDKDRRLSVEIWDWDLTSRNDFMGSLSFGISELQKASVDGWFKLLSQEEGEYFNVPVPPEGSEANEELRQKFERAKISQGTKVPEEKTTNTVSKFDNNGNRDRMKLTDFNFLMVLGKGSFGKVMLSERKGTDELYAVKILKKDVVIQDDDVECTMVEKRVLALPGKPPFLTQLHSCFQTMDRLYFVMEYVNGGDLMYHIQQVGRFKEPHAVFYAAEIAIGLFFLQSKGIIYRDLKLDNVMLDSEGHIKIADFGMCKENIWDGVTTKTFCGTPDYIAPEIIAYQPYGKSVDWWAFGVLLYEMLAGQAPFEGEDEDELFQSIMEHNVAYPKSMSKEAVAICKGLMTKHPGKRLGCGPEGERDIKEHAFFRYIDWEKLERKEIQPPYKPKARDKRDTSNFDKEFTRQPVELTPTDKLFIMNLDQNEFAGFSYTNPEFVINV
Chain of AKT1 (PKB alpha) (P31749 whole entry): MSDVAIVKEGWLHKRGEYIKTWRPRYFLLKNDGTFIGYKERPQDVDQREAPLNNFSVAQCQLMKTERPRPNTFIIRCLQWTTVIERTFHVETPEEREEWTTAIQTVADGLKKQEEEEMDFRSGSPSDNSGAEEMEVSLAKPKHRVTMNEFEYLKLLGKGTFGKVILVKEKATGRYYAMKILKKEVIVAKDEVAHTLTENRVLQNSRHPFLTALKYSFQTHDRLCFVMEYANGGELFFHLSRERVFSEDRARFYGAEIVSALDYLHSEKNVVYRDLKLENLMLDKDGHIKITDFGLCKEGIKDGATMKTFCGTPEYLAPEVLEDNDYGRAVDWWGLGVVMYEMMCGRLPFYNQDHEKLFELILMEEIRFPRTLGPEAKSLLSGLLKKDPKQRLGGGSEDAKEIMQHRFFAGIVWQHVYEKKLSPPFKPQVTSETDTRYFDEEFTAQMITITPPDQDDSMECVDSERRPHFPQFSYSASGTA
Chain of PIM1 (P11309 whole entry, species assumed): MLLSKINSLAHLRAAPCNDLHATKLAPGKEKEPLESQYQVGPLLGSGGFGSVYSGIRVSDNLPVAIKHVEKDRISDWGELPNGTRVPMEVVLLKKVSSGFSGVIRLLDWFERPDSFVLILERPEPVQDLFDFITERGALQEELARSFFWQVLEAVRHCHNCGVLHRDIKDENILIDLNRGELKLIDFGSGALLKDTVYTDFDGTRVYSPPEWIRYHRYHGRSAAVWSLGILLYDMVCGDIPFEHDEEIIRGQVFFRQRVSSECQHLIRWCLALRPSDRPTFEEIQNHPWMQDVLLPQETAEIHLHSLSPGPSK

In the case of `O=C1/C(=C/c2ccccc2F)CNC/C1=C\c1ccccc1F` [Compound 3, 3,5-bis(2-flurobenzylidene)piperidin-4-one], in assay [1], the “mechanism of IKKβ blockade” value was “mixed mechanism”. Also, the “inhibition of Src” value in assay [2] was “weak effect”. For the same compound, the “inhibition of IGFR” value in assay [3] is “no measurable inhibition”.
The inhibition is the percentage by which the read-out fell short of the control. Regarding `O=C1/C(=C/c2ccccn2)CNC/C1=C\c1ccccn1` [Compound 4, 3,5-Bis(2-pyridinylmethylidene)-4-piperidone], the inhibition at 5 µM is at least 85% in assay [4]; at least 85% in assay [6]; at least 85% in [8]; at most 10% in [9]; at most 10% in assay [13]; at least 85% in assay [14]. The inhibition at 5 µM in [15], in assay [16], in [17] and in [19] was at most 10% throughout. In addition, the “inhibition of IKKβ” value in assay [5] was “moderate inhibition”. Further, the “inhibition of AKT1” value in [7] was “significantly increased blocking action”. In addition, in assay [10], the “inhibition of AKT2” value was “significantly increased blocking action”. In assay [11], the “kinase suppression by comparison with curcumin” value is on record as at least 10 fold. The “inhibition of MEK1” value in assay [12] is listed as “moderate inhibition”. Besides, the “number of kinases inhibited at ≤40%” value in assay [18] amounted to 28. Moreover, the “number of kinases with 40-80% inhibition (modestly blocked)” value in assay [18] is “twelve”. The “α (mixed-model parameter, global analysis of Michaelis-Menten graph)” value in [20] is recorded as 31. The “inhibition of Src” value in [2] was “weak effect”. The “inhibition of RAF1” value in [21] was “moderate inhibition”. In assay [3], the “inhibition of IGFR” value is reported as “no measurable inhibition”.
